# Bioassay records as filed in PubChem BioAssay.
# HSF1 inhib: HSF1 inhibitors in luciferase reporter cells, primary screen, cell-based, NIH3T3, luminescence; NIH3T3-HGL HSE-luciferase, MG132-induced, luminescence 8 h; active compounds read low; activity change, negative = inhibition, % at 7.5 µM (by protocol); hit rate 0.77% among 300,000; AID 2098, 2009;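 active = more than half of replicate wells show activity change below -50%, luminescence cut by over half; inconclusive = some wells, but at most half, below -50%; inactive = no replicate well below -50%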;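 also: luciferase reports HSF-1 transcriptional activity via heat shock element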
# HSF-1 act: HSF-1 activators, primary screen, NIH3T3-HGL cells, MG132 stress, luminescence, single point. activation, % at 9 µM. hit rate 1.7% among 300,000. NIH3T3-HGL HSF-1 luciferase reporter, 8 h; 100% = twice DMSO control signal. AID 504408, 2011;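 active = mean replicate activation of at least 50% with a set share of replicates each reaching 50%; inconclusive = only one of those two conditions met; inactive = mean below 50% and too few replicates reaching it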
# HIF act: HIF pathway transcriptional activators, primary screen, cell-based, U2OS HRE-luciferase, luminescence; AID 1910, 2009; U2OS HRE-luciferase reporter; normalized: DMSO 0%, desferrioxamine 100%; activation, % at 7.5 µM (by protocol); hit rate 0.32% among 300,000;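 active = mean activation of at least 10% of the iron chelator positive control signal, with at least half of replicates also reaching 10%; inconclusive = mean and replicate majority disagree about reaching 10%; inactive = mean and most replicates under 10%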
# T cruzi inh: inhibitors of intracellular T. cruzi growth, primary screen, luminescence, NIH3T3 host cells. T. cruzi beta-gal in NIH3T3, 90 h. inhibition, % (concentration not given with the values). hit rate 1.4% among 300,000. AID 1885, 2009;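 active = mean inhibition across valid replicates above about 55%, limit read from the data; inconclusive = mean below that limit but half or more replicates reach it; inactive = mean below it, under half of replicates reach it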;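 also: signal also drops with host cell toxicity which is not excluded here; higher percent means less beta-gal luminescence so fewer parasites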
#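 Material: NIH/3T3 host cells with β-galactosidase reporter T. cruzi; Input: 5,000 host fibroblasts per well; Medium: DMEM, 2% fetal bovine serum; Compound: 50 nL DMSO compound solution per well; Schedule: 3 h host attachment, then at least 90 h co-culture; Detection: luminescent β-galactosidase signal after 60 min lysis.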
# Calb FLC: C. albicans growth inhibition with fluconazole, primary screen, CaCi-2 strain, Alamar Blue fluorescence | C. albicans CaCi-2 + fluconazole, 48 h | growth inhibition, % (test concentration not listed) | hit rate 0.57% among 300,000;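 active = growth inhibition above about 58% in most replicates, limit read from the data, passing the limit was not always enough; inconclusive = exactly half the replicates above a set limit; inactive = most replicates below a set limit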;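 also: all wells also contain fluconazole at 8 µg/ml as a sub-toxic cotreatment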
# A number is an active result; 0 = inactive; ? = inconclusive; - = not tested or not shown. Shown are actives, neighbours in structure and some others; about 4.4% of the full set was active somewhere.
SMILES,HSF1 inhib,HSF-1 act,HIF act,T cruzi inh,Calb FLC
Cc1ccc(S(=O)(=O)NCCC2(C(C)C)CCOC(C)(C)C2)cc1 (stereo unspecified),0,0,0,0,0
CCC(C)n1c(SC(C)C#N)nc2ccccc2c1=O (stereo unspecified),-85,0,0,0,0
Nc1ncnc(Sc2ncccn2)c1[N+](=O)[O-],?,0,0,0,85
CCOc1cc(/C=C2\CN(C)C/C(=C\c3ccc(O)c(OCC)c3)C2=O)ccc1O,0,0,0,62,0
N#C/C(=C\c1ccc(OCc2ccc(C(=O)O)cc2)cc1)C(=O)N1CCOCC1,-51,0,0,0,0
CC1CC(C)CN(S(=O)(=O)N2CCCC(C(=O)NC3CCCCC3C)C2)C1 (stereo unspecified),0,0,0,0,0
CCc1ccc(C2C(C#N)=C(N)N(N(C)C)C3=C2C(=O)CCC3)cc1 (stereo unspecified),0,0,0,0,0
Cn1ccnc1C1CCCCN1Cc1nc(-c2ccc(Cl)cc2)no1 (stereo unspecified),0,0,0,0,0
CCC1(c2ccc(Cl)cc2)NC(=S)N(c2ccccc2)N1 (stereo unspecified),0,70,0,0,117
CC(C)Oc1ccc(CNC(=S)N/N=C/c2ccc([N+](=O)[O-])cc2)cc1,-67,0,0,0,0
O=C(NCc1cccnc1)c1ccccc1[N+](=O)[O-],0,0,0,0,0
COc1ccc(C(=O)O)cc1S(=O)(=O)N(CCc1ccccc1)Cc1ccccc1,0,0,0,0,0
O=c1[nH]c(SCc2ccc(Cl)cc2)nc2ccsc12,0,126.9,0,0,0
O=C(NCC1CCCCC1)c1cccc([N+](=O)[O-])c1,0,0,0,0,0
CC(C)(C)c1ccc(C(=O)Nc2ccc(F)cc2)s1,0,78,0,0,0
CCOC(=O)c1c(C)[n+](-c2ccc(C)cc2)c(CC)c2cc(OC)c(OC)cc12,0,0,0,55,0
CCN1CCN(c2ccc(S(=O)(=O)N3CCCCC3)cc2NC(=O)COc2ccc(F)cc2Cl)CC1,0,0,0,63.9,0
Cc1cc(OCC(=O)Nc2ccc(S(=O)(=O)N3CCN(C)CC3)cc2)ccc1Br,0,0,0,0,0
Cc1ccc(/C=C2\SC(=S)N(CCCC(=O)Nc3cccnc3)C2=O)cc1,-60.0,0,0,0,0
CCCCOc1cccc(C(=O)NNC(=S)NC2CCCCC2)c1,0,0,0,0,105
CN(CC(=O)Nc1ccc(Cl)c(S(=O)(=O)N(C)C)c1)Cc1ccccc1,0,0,0,0,0
O=C(CSc1nc2ccccc2n1Cc1ccccc1Cl)N/N=C/c1ccccc1C(=O)O,0,0,0,0,0
O=C(Nc1ccc(N2CCCCCC2)cc1)c1ccccc1Cl,0,60.3,0,0,0
COc1ccc(C(=O)N2N=C3CC(C)(C)OCC3C2c2ccccc2)cc1 (stereo unspecified),0,0,0,0,0
CC1(C)CC(=O)/C(=C\c2cccc([N+](=O)[O-])c2)C(C)(C)N1,0,76,0,0,0
SMILES,HSF1 inhib,HSF-1 act,HIF act,T cruzi inh,Calb FLC
O=C(CCC1CCCC1)N1CCC(N2CCCCCC2)CC1,0,0,0,0,0
COC(=O)C1=CN(Cc2ccc(OC)c(OC)c2)C=C(C(=O)OC)C1c1cccc(F)c1,0,0,0,63,0
CC1=NN2C(=N)/C(=C\c3cc(C)n(Cc4ccccc4)c3C)C(=O)N=C2S1,0,0,55,0,0
Cc1[nH]c(=O)c(S(=O)(=O)c2ccccc2)c(C)c1Cl,0,0,0,0,0
O=C(c1cc(-c2ccc(O)cc2)on1)N1CCCCCC1,0,68,0,0,0
COc1ccc(C(CNC(=O)CNS(=O)(=O)c2ccc(NC(C)=O)cc2)N2CCOCC2)cc1 (stereo unspecified),0,0,0,0,0
CSc1ccc(C2NN=C(c3ccccc3)S2)cc1 (stereo unspecified),0,0,0,0,0
CSc1ccccc1-c1nnc(-c2ccc(Cl)c(Cl)c2)o1,0,0,0,0,0
Cc1sc2nc(C3CC3)nc(SCC(=O)N3CCc4ccccc4C3)c2c1C,0,67.5,0,0,0
Cc1ccc(C2=NNC3(CCOC(C)(C)C3)S2)cc1 (stereo unspecified),0,0,0,0,95
Cc1ccn2c(NC3CCCC3)c(-c3ccncc3)nc2c1,0,0,0,0,0
N#CCCN(CCC#N)S(=O)(=O)c1ccc(C(=O)Nc2nc(-c3ccccc3)c(C(=O)c3ccccc3)s2)cc1,0,0,0,0,0
COc1ccccc1NC(=O)C(=O)Nc1ccccn1,0,58.8,0,0,0
CC(C)[C@@H]1C=C(C(=O)O)O[C@H](OCCCCO)C1,0,0,0,0,0
COc1ccc(C(=O)/C=C/C(=O)N(Cc2ccccc2OC)C(C(=O)NC2CCCCC2)c2ccncc2)c(O)c1 (stereo unspecified),0,0,0,0,0
COC(=O)c1ccc2nc(Nc3nc4ccc(F)cc4s3)sc2c1,-89.3,0,0,0,0
Cc1cc(C)c2c(c1)N[C@H](c1cccs1)[C@@H]1CCO[C@H]21,0,0,0,0,0
O=C(O)c1ccc(-c2nnc(-c3ccccc3)o2)cc1,0,0,0,0,0
CCOc1ccc(NC(=O)CC2C(=O)N(C)C(=S)N2Cc2ccco2)cc1 (stereo unspecified),0,0,0,0,0
Cc1onc(-c2ccccc2)c1C(=O)N/N=C/c1cccc(O)c1,0,66.5,0,0,0
O=C(/C=C/c1ccco1)Nc1cccc(NC(=O)/C=C/c2ccco2)n1,0,80.7,0,0,0
CCOC(=O)c1cnc2ccc(C(=O)OC)cc2c1NCCN1CCOCC1,0,0,0,0,0
COC(=O)C1=NN(C(=O)c2ccc(Cl)cc2)C(O)(c2ccccc2)C1 (stereo unspecified),0,142,-,0,59
N/C(=N\OCc1ccc([N+](=O)[O-])cc1)c1ccncc1,0,0,0,0,0
COc1ccc(S(=O)(=O)NCC(c2cccnc2)N2CCN(C)CC2)cc1OC (stereo unspecified),-71.4,0,0,0,0
SMILES,HSF1 inhib,HSF-1 act,HIF act,T cruzi inh,Calb FLC
CCN(CC)CCSc1nnc2c3cc(C)ccc3n(Cc3ccccc3)c2n1,0,0,0,58,0
CCN1C(=O)C(CC(=O)Nc2ccc(OC)cc2)N(Cc2ccc3c(c2)OCO3)C1=S (stereo unspecified),-77.6,0,0,0,0
COc1nc(N)c(C#N)c(-c2ccc(N(C)CCC#N)cc2)c1C#N,?,0,0,0,0
NC(=S)N/N=C\c1ccccc1OCc1ccccc1,0,0,0,55,0
Cn1c(=O)[nH]c2nnc(-c3ccc(Cl)c(Cl)c3)nc2c1=O,0,0,0,0,0
Cc1cc2[nH]c(=O)c(=O)[nH]c2cc1S(=O)(=O)N1CCN(c2ccccc2F)CC1,0,0,0,0,81
COc1ccccc1NC(=O)CN1CCN(CC(=O)Nc2ccc(F)cc2F)CC1,0,69,0,0,0
